Drawing on ChEMBL document CHEMBL4477212 (J Med Chem, 2016), this text covers Activity and IC50 for 22 compounds.

Some results are limits rather than exact numbers.

For one series, the system named is CEM-SS. Briefly: Cytotoxicity against human CEM-SS cells assessed as cell viability at 10 uM after 6 days by MTS assay. In kind it is cell-based. The settings on record: 144 h. The method, boiled down: (§1)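 Single-concentration screen (10 μM) in CEM-SS cells infected with pre-titered HIV-1 IIIB, sized so virus control wells lose 70–95% viability. Incubation was 6 days and read-out was by MTS. Percent CPE reduction was calculated against virus control wells (cells plus virus). Percent viability was calculated against cell-only control wells. Plates included compound toxicity and colorimetric controls, and AZT as positive control.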

Series [1] has as its target Human immunodeficiency virus type 1 integrase (Human immunodeficiency virus 1, UniProt Q7ZJM1). Briefly: Inhibition of HIV1 recombinant integrase expressed in Escherichia coli using [32P]-labeled oligonucleotide as substrate after 60 mins by strand transfer activity assay.
The subject of series [2] is Human immunodeficiency virus 1. Briefly: Antiviral activity against HIV1 3B infected in human CEM-SS cells assessed as reduction of virus-induced cytopathic effect at 10 uM after 6 days by MTS assay. It counts as functional. Also noted: scale not given: the % may be the effect or the level left. In short, it runs like this: as §1
Background: Cytopathic effects are the visible damage that an infection or toxin causes in cultured cells.

Sequence of Human immunodeficiency virus type 1 integrase (Q7ZJM1 whole entry): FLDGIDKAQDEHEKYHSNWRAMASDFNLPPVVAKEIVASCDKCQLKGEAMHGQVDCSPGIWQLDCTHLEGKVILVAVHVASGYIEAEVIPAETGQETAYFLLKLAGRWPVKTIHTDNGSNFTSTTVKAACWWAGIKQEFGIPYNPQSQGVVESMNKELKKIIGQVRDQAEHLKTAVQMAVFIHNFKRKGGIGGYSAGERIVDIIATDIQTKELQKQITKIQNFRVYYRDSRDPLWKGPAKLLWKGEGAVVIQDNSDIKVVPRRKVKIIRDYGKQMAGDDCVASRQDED

In general, IC50 refers to the concentration that gives 50% inhibition. Consider `O=C(NCc1ccccc1)c1c(Nc2ccccc2)[nH]c(=O)n(O)c1=O`, for which the Activity with CEM-SS was determined as 21%; in series [2], 0%. Also, the IC50 in series [1] is > 100000 nM.
As to `O=C(NCc1ccccc1)c1c(Nc2ccc(-c3ccccc3)cc2)[nH]c(=O)n(O)c1=O`, the Activity in the series on CEM-SS was 13%; in series [2], 0%. Besides, the IC50 in series [1] was > 100000 nM.
The like results for `CCNc1[nH]c(=O)n(O)c(=O)c1C(=O)NCCc1ccccc1` were, in that order, 87%, 99% and 100 nM.
The like results for `CCCNc1[nH]c(=O)n(O)c(=O)c1C(=O)NCc1cccc(Cl)c1F` were, in that order, 48%, 33% and 58 nM.
For `Nc1[nH]c(=O)n(O)c(=O)c1C(=O)NCc1ccccc1`, in that order: 100%, 99% and 900 nM.
`CCNc1[nH]c(=O)n(O)c(=O)c1C(N)=O`: the IC50 in series [1] was > 100000 nM.
`CCNc1[nH]c(=O)n(O)c(=O)c1C(=O)NCCCl`: the Activity in the series on CEM-SS is listed as 100%; in series [2], 5.1%. In addition, in series [1], the IC50 was > 100000 nM.
For `CCNc1[nH]c(=O)n(O)c(=O)c1C(=O)NCc1cc(F)cc(F)c1`, the Activity (in the series with CEM-SS; in series [2]) was 100% in each case. Besides, the IC50 in series [1] is 230 nM.
Consider `CNc1[nH]c(=O)n(O)c(=O)c1C(=O)NCc1cccc(F)c1`, for which the Activity amounted to 95% in the series with CEM-SS and 100% in series [2]. Also, the IC50 in series [1] is 250 nM.
For `CNc1[nH]c(=O)n(O)c(=O)c1C(=O)NCc1cccc(Cl)c1F`, in that order: 100%, 100% and 110 nM.
With `O=C(NCc1ccc(F)cc1)c1c2n(c(=O)n(O)c1=O)CCCN2`, the Activity with CEM-SS is given as 5.5%; in series [2], 0%. The 50% inhibitory concentration (IC50) in series [1] is 430 nM.
As for `CC(C)Nc1[nH]c(=O)n(O)c(=O)c1C(=O)NCc1ccccc1`, the Activity in the series with CEM-SS amounted to 90%; in series [2], 98%. Further, in series [1], the IC50 is 150 nM.
For `CNc1[nH]c(=O)n(O)c(=O)c1C(=O)NCc1ccc(F)cc1`, in that order: 89%, 100% and 110 nM.
For the compound `O=C(NCc1ccccc1)c1c(NC2CC2)[nH]c(=O)n(O)c1=O`, the results for the Activity (in the series with CEM-SS; in series [2]) were 91% and 98%, respectively. Also, in series [1], the IC50 was determined as 210 nM.
For the compound `CCNc1[nH]c(=O)n(O)c(=O)c1C(=O)NCc1cc(F)ccc1F`, the Activity came to 87% in the series on CEM-SS and 92% in series [2]. In addition, the IC50 in series [1] was 68 nM.
Take `CCNc1[nH]c(=O)n(O)c(=O)c1C(=O)NCc1cc(F)ccc1Cl`: the figures for the Activity (in the series on CEM-SS; in series [2]) were 73% and 62%, respectively. Besides, the IC50 in series [1] worked out at 95 nM.
For `CCNc1[nH]c(=O)n(O)c(=O)c1C(=O)NCc1cccc(F)c1`, in that order: 90%, 100% and 68 nM.
The like results for `CC(C)(C)Nc1[nH]c(=O)n(O)c(=O)c1C(=O)NCc1ccccc1` were, in that order, 17%, 0% and 81 nM.
`CCNc1[nH]c(=O)n(O)c(=O)c1C(=O)Oc1ccccc1`: the Activity is on record as 100% in the series with CEM-SS and 50% in series [2]. Moreover, the 50% inhibitory concentration (IC50) in series [1] is > 100000 nM.
The like results for `CCNc1c(C(=O)NCc2ccc(F)cc2)c(=O)n(O)c(=O)n1C` were, in that order, 10%, 6.5% and > 100000 nM.
For `CCNc1[nH]c(=O)n(O)c(=O)c1C(=O)Nc1ccccc1`, in that order: 27%, 11% and 35000 nM.
Turning to `CCCNc1[nH]c(=O)n(O)c(=O)c1C(=O)NCc1ccccc1`, the Activity with CEM-SS was 97%; in series [2], 100%. Further, the concentration for half-maximal inhibition (IC50) in series [1] was 66 nM.
